Experimental data: ChEMBL document CHEMBL1129272, “Identification of the first retinoid X, receptor homodimer antagonist” (J Med Chem, 1996)

Tests used:
[1] = target: T1, Retinoic acid receptor gamma (Homo sapiens, UniProt P13631); assay: Inhibition of [3H]ATRA binding to Retinoic acid receptor RAR gamma
T1 sequence (P13631 whole entry): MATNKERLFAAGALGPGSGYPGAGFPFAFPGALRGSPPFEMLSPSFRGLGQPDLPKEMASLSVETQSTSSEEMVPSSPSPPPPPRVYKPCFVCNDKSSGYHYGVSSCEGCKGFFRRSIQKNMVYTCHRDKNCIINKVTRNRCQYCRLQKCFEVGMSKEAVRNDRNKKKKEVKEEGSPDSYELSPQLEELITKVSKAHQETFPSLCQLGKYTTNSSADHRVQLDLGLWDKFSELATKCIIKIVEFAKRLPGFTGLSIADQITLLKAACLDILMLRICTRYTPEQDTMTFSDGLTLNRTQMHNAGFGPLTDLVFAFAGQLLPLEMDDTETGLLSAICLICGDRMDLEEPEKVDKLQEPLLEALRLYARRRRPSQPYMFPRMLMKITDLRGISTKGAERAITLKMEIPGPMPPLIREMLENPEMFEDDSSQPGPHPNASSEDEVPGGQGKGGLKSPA
Procedure, shortened: (§1)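 Receptors expressed recombinantly in a baculovirus system. Binding was measured by competition against 5 nM [3H]-all-trans-RA. Ki was calculated by the Cheng–Prusoff method.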

[2] = target: T2, Retinoic acid receptor beta (Homo sapiens, UniProt P10826); assay: Inhibition of [3H]ATRA binding to Retinoic acid receptor RAR beta; procedure, shortened: as §1
T2 sequence (P10826 whole entry): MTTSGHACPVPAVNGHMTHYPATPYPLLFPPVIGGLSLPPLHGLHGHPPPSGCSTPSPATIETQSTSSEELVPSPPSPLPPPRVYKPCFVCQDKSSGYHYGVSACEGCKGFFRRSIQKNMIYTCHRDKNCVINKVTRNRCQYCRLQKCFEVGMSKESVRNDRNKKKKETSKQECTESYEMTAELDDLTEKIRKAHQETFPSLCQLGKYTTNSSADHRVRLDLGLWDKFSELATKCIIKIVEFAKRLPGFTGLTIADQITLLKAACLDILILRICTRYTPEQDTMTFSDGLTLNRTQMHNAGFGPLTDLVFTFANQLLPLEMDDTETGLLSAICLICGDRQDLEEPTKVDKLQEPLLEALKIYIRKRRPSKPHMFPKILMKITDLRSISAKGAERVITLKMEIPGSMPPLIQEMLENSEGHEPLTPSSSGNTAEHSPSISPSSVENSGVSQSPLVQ

[3] = target: T3, Retinoic acid receptor alpha (Homo sapiens, UniProt P10276); assay: Inhibition of [3H]ATRA binding to Retinoic acid receptor RAR alpha; procedure, shortened: as §1
T3 sequence (P10276 whole entry): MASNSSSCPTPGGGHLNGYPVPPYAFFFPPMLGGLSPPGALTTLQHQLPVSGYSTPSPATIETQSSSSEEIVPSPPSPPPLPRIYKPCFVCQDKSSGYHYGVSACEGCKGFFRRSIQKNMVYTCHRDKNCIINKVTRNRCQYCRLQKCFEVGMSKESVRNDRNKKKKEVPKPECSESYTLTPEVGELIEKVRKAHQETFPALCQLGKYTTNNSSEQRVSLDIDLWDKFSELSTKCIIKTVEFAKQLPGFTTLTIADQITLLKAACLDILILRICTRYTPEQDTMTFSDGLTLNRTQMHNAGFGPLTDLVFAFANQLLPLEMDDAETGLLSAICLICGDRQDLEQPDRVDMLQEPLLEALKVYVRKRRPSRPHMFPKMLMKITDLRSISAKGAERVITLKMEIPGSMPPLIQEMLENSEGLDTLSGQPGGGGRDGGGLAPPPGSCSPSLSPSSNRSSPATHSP

[4] = target: T4, Retinoic acid receptor RXR-beta (Homo sapiens, UniProt P28702); assay: Inhibition of [3H]-Targretin binding to Retinoid X receptor RXR beta
T4 sequence (P28702 whole entry): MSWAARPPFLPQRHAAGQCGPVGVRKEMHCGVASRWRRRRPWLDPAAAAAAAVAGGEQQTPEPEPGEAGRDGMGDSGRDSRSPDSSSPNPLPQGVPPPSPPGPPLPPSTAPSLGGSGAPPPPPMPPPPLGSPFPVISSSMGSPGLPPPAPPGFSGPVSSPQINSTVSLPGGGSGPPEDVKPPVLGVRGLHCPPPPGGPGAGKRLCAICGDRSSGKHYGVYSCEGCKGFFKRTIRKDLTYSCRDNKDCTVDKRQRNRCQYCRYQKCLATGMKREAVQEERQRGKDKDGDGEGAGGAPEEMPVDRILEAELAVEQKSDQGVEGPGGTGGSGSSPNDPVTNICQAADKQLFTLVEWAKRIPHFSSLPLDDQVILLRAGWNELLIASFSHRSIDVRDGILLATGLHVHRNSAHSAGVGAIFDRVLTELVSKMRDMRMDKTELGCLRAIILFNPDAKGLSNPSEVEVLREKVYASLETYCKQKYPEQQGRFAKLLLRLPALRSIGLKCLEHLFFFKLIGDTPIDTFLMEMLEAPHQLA
Procedure, shortened: (§2)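 Recombinant receptors were expressed in a baculovirus system. Test ligands competed with [3H]Targretin (LGD1069) for binding. Ki values were derived by the Cheng–Prusoff method.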

[5] = target: T1, Retinoic acid receptor gamma; assay: Transcriptional activation of Retinoic acid receptor RAR gamma
Procedure, shortened: (§3)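 CV-1 cells were transiently cotransfected with the receptor expression vector, a ΔMTV-TREp-Luc reporter and an RSV-β-Gal internal control, then incubated with compound (log dilutions, 1 x 10^-12 to 1 x 10^-5 M). Luciferase was normalized by β-galactosidase. Response is % of the all-trans-RA maximum, giving EC50. Three experiments, triplicates at each concentration.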

[6] = target: T2, Retinoic acid receptor beta; assay: Transcriptional activation of Retinoic acid receptor RAR beta; procedure, shortened: as §3
[7] = target: T5, Retinoic acid receptor RXR-alpha (Homo sapiens, UniProt P19793); assay: Inhibition of [3H]targretin binding to Retinoid X receptor RXR alpha
T5 sequence (P19793 whole entry): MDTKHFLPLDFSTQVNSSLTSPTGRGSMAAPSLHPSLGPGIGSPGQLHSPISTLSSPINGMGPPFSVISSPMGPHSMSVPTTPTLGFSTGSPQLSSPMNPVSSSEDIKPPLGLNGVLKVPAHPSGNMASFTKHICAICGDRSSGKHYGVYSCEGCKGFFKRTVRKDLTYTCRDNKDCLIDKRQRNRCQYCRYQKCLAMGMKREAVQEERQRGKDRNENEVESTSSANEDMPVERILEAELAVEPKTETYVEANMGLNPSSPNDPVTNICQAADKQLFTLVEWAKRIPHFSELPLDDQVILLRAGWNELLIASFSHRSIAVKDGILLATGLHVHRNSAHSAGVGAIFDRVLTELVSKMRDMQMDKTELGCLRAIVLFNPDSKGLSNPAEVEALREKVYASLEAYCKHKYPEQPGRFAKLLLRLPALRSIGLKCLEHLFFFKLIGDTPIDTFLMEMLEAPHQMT

[8] = target: T6, Retinoic acid receptor RXR-gamma (Homo sapiens, UniProt P48443); assay: Transcriptional activation of Retinoid X receptor RXR gamma
T6 sequence (P48443 whole entry): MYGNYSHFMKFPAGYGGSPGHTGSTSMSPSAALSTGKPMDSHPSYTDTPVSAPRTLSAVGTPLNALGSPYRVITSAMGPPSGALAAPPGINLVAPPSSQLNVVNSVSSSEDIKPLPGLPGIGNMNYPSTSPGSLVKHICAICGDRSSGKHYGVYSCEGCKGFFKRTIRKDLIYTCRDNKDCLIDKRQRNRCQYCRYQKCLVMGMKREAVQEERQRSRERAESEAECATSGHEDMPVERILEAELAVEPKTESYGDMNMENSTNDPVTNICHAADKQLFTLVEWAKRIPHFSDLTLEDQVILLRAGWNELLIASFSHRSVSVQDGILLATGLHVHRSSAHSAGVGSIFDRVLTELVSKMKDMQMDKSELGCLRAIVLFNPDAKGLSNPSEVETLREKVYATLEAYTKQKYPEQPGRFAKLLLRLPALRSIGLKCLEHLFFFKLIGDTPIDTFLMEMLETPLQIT
Procedure, shortened: (§4)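 In transiently cotransfected CV-1 cells, the receptor vector was paired with a reporter (RXRβ: CPRE-tk-Luc; RXRγ: CRBPII-tk-Luc) plus an RSV-β-Gal internal control. Compound was tested at 1 x 10^-12 to 1 x 10^-5 M in log dilutions. Luciferase was corrected by β-galactosidase and expressed as % of the 9-cis-RA maximum to give EC50. Three experiments, triplicate points.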

[9] = target: T6, Retinoic acid receptor RXR-gamma; assay: Inhibition of [3H]targretin binding to Retinoid X receptor RXR gamma; procedure, shortened: as §2
[10] = target: T4, Retinoic acid receptor RXR-beta; assay: Transcriptional activation of Retinoid X receptor RXR beta; procedure, shortened: as §4
[11] = target: T5, Retinoic acid receptor RXR-alpha; assay: Transcriptional ativation of Retinoid X receptor RXR alpha
[12] = target: T3, Retinoic acid receptor alpha; assay: Transcriptional activation of Retinoic acid receptor RAR alpha; procedure, shortened: as §3

| Ki [1] | Ki [2] | Ki [3] | Ki [4] | EC50 [5] | EC50 [6] | Ki [7] | EC50 [8] | Ki [9] | EC50 [10] | EC50 [11] | EC50 [12] | SMILES |
| --- | --- | --- | --- | --- | --- | --- | --- | --- | --- | --- | --- | --- |
| 6090 nM | 2590 nM | 1790 nM | 9 nM | 192 nM |  |  |  |  |  |  |  | CCCOc1cc2c(cc1\C(C)=C/C=C/C(C)=C/C(=O)O)C(C)(C)CCC2(C)C |
| 4210 nM | 3120 nM | 2580 nM | 12 nM | 121 nM | 31 nM | 4 nM | 7 nM | 17 nM | 9 nM | 8 nM |  | CCOc1cc2c(cc1\C(C)=C/C=C/C(C)=C/C(=O)O)C(C)(C)CCC2(C)C |
| 437 nM | 400 nM | 306 nM | 2 nM | 17 nM | 8 nM | 2 nM | 9 nM | 4 nM | 8 nM | 5 nM | 40 nM | COc1cc2c(cc1\C(C)=C/C=C/C(C)=C/C(=O)O)C(C)(C)CCC2(C)C |
